Measured values published in PMC6598221 (Saudi Pharmaceutical Journal : SPJ, 2019).

Target: trypsin from porcine pancreas (Sus scrofa, UniProt P00761)
Experiment: trypsin inhibition assay
Format: biochemical
Procedure, shortened: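 Porcine pancreatic trypsin. Test compound stock diluted twofold in 50 mM Tris buffer (20 mM CaCl2, pH 8.2). Trypsin and BAPNA added at final 40 and 160 µg/mL, incubated at 37 °C for 12 min, stopped with 30% acetic acid, A410 read. IC50 derived from % inhibition. Caffeic and tannic acids were reference inhibitors. Means ± standard errors; one-way ANOVA with Tukey's test, p < 0.05.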

Chain of trypsin from porcine pancreas (P00761 9-231): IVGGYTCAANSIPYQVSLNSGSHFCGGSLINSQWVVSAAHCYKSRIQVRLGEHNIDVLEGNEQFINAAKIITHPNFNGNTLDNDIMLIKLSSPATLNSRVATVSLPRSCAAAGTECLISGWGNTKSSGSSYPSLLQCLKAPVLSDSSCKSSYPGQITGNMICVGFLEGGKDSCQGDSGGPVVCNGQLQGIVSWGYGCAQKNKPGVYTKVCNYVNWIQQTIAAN

| Compound | IC50 | IC50 trypsin inhibition |
| --- | --- | --- |
| O=C(O)/C=C/c1ccc(O)c(O)c1 [caffeic acid] | 40.6 mM |  |
| tannic acid |  | 75.66 µg/mL |
